From ChEMBL document CHEMBL1122013, “Inhibitors of gastric acid secretion: 3,4-diamino-1,2,5-thiadiazole 1-oxides and 1,1-dioxides as urea equivalents in a series of histamine H2-receptor antagonists” (J Med Chem, 1982)
Values joined by “and” are separate entries in the source; they are usually repeats but may differ in a detail not shown here. Equal values may be shown once.

Legend:
[1] = Slope value of the compound
[2] = tested on: Canis familiaris; assay: Inhibition of acid output in dogs (iv); format: functional; settings: Canis lupus familiaris
Outline: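 Dogs with gastric fistula under histamine stimulation. The compound is dissolved in aqueous vehicle with 1 equiv of HCl. It is given orally (po), or intravenously (iv) immediately before histamine. Acid secretion is measured over the period of maximum effect, 0-30 min after histamine. ED50 and confidence limits come from analysis of variance over four dose levels, with 3-5 dogs per dose.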

[3] = biological target: Histamine H2 receptor (Cavia porcellus) (UniProt P47747); assay: In vitro inhibition of Histamine H2 receptor by measuring its ability to block dimaprit-stimulated chronotropic response of guinea pig atrium strips; format: tissue-based; settings: Cardiac atrium
[4] = Ratio (po/iv) value of the compound; format: functional
[5] = tested on: Canis familiaris; assay: Inhibition of acid output in dogs (po); format: functional; settings: Canis lupus familiaris
Outline: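 Dogs with a gastric fistula, stimulated with histamine, were dosed orally with compound solubilized in aqueous vehicle containing 1 equiv of HCl. Gastric secretion was measured over the period of maximum effectiveness (0-30 min after histamine). ED50 and confidence limits came from analysis of variance across four dose levels with 3-5 dogs per dose.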

[6] = biological target: Histamine H2 receptor (Cavia porcellus, UniProt P47747); assay: In vitro inhibition of Histamine H2 receptor by measuring its ability to block the histamine-stimulated adenylate cyclase of guinea pig hippocampal homogenate; format: tissue-based, Hippocampus
[7] = biological target: Histamine H2 receptor (Cavia porcellus) (UniProt P47747); settings: Cardiac atrium

Sequence of Histamine H2 receptor (Cavia porcellus) (P47747 whole entry): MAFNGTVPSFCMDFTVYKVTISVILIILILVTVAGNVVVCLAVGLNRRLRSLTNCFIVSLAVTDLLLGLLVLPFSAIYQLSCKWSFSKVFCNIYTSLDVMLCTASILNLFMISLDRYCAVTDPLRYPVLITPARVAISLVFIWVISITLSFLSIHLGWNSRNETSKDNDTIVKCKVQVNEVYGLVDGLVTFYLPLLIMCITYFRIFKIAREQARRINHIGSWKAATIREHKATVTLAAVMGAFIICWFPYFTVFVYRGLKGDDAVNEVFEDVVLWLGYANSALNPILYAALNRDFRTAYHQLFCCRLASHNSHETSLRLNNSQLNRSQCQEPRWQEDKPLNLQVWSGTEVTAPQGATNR
Sequence of Histamine H2 receptor (P47747 whole entry): as above

Question: Which Slope [1] does the source give for `CN(C)Cc1ccc(CSCCNC2=NS(=O)(=O)N=C2N)o1` here?
Answer: The Slope was 1.3 and 0.53.

Question: What does the source list for `CN/C(=N\CCSCc1nc[nH]c1C)NC#N` [CIMETIDINE]?
Answer: ED50 [2]: 1.84 mg/kg; Slope [1]: 0.9 and 0.78

Question: For `N=C(N)Nc1nc(CSCCNc2n[s+]([O-])nc2N)cs1` (stereo not given), which -Log KB [3] is on record?
Answer: The -Log KB was 8.17.

Question: And the Slope [1]?
Answer: Its Slope is 0.85.

Question: For `CN(C)Cc1ccc(CSCCNc2n[s+]([O-])nc2N)o1` (stereo not given), which Slope [1] is on record?
Answer: The Slope was 1.1 and 0.55.

Question: With `Cc1[nH]cnc1CSCCNc1n[s+]([O-])nc1N` (stereo not given) as the compound, how does the -Log KB [3] read?
Answer: Its -Log KB is 5.98.

Question: And the Slope [1]?
Answer: Its Slope is 0.85.

Question: Which results are given for `CNc1n[s+]([O-])nc1NCCSCc1ccc(CN(C)C)o1` (stereo not given)?
Answer: -Log KB [3]: 7.85; ED50 [2]: 0.05 mg/kg; Ratio [4]: 6; Slope [1]: 1.03; ED50 [5]: 0.3 mg/kg

Question: With `CNC(=C[N+](=O)[O-])NCCSCc1ccc(CN(C)C)o1` [RANITIDINE] as the compound, how does the ED50 [2] read?
Answer: The ED50 was 0.04 mg/kg.

Question: What about the Ki [6] of the same compound?
Answer: The Ki was 501 nM.

Question: And the Ratio [4]?
Answer: Its Ratio is 14.

Question: What about the Slope [1] of the same compound?
Answer: The Slope was 1.6 and 0.76.

Question: What about the ED50 [5] of the same compound?
Answer: The ED50 was 0.42 mg/kg.

Question: What about the -Log KB [7] of the same compound?
Answer: The -Log KB was 7.32.

Question: With `Nc1n[s+]([O-])nc1NCCCOc1cccc(CN2CCCCC2)c1` (stereo not given) as the compound, how does the Slope [1] read?
Answer: Its Slope is 1.4 and 1.73.
